{"source": "ChEMBL document CHEMBL5576109", "about": "“Hydantoin derivative dimers as broad-spectrum antimicrobial agents against ESKAPE pathogens with enhanced killing rate and stability” (RSC Med Chem, 2024)", "key": {"[1]": {"experiment": "Hemolytic activity in mouse red blood cells assessed as hemolysis incubated for 1 hr by TECAN SPARK microplate reader analysis", "assay_type": "toxicity, cell-based, Erythrocyte", "conditions": "red blood cells (erythrocytes)", "procedure,_shortened": "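Mouse RBCs washed three times in 1× PBS by centrifugation (3500 rpm, 10 min) and made up as a 5% v/v suspension. Incubated with 2-fold serially diluted compound in PBS for 1 h at 37 °C, then centrifuged. Supernatant diluted in PBS and A540 read. % hemolysis calculated relative to 1% Triton X-100 (100%) and PBS (0%).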"}, "Staphylococcus aureus [2]": {"tested_on": "Staphylococcus aureus", "experiment": "Bactericidal activity against Staphylococcus aureus ATCC 29213 assessed as reduction in colony forming units incubated for 15 to 120 mins by time-kill kinetics assay", "assay_type": "functional, organism-based", "conditions": "time 15-120 min", "procedure,_shortened": "(§1)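 Bacteria grown at 37 °C to mid-log phase and diluted to 1 × 10^6 CFU/mL. […] Mixtures diluted 10^2–10^4-fold and plated on TSB agar; colonies counted after 20 h at 37 °C.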"}, "Escherichia coli [3]": {"tested_on": "Escherichia coli", "experiment": "Bactericidal activity against Escherichia coli ATCC 25922 assessed as reduction in colony forming units incubated for 15 to 120 mins by time-kill kinetics assay", "assay_type": "functional, organism-based", "conditions": "time 15-120 min", "procedure,_shortened": "as §1"}, "Escherichia coli [4]": {"tested_on": "Escherichia coli", "experiment": "Bactericidal activity against Escherichia coli ATCC 25922 assessed as reduction in colony forming units at 1 to 4 times of MIC by time-kill kinetics assay", "assay_type": "functional, organism-based", "conditions": "time 15-120 min, TDE = time-dependent effect", "procedure,_shortened": "as §1"}, "Escherichia coli [5]": {"tested_on": "Escherichia coli", "experiment": "Bactericidal activity against Escherichia coli ATCC 25922 assessed as inhibition of bacterial growth at 1 to 4 times of MIC measured within 1 hr mins by time-kill kinetics assay relative to control", "assay_type": "functional", "procedure,_shortened": "as §1"}, "Escherichia coli [6]": {"tested_on": "Escherichia coli", "experiment": "Bactericidal activity against Escherichia coli ATCC 25922 assessed as reduction in colony forming units at 4 times of MIC measured after 60 mins by time-kill kinetics assay", "assay_type": "functional, organism-based", "procedure,_shortened": "as §1"}, "Staphylococcus aureus [7]": {"tested_on": "Staphylococcus aureus", "experiment": "Antibacterial activity against Staphylococcus aureus ATCC 29213 assessed as inhibition of bacterial growth by measuring fold increase in MIC compound preincubated at 120 degree C for 1 hr followed by bacterial culture addition and measured after 16 to 18 hrs by TECAN SPARK microplate reader analysis", "assay_type": "functional", "conditions": "time 16-18 hrs"}, "Staphylococcus aureus [8]": {"tested_on": "Staphylococcus aureus", "experiment": "Antibacterial activity against Staphylococcus aureus ATCC 29213 assessed as inhibition of bacterial growth by measuring fold increase in MIC measured after 16 to 18 hrs in presence of KCl by TECAN SPARK microplate reader analysis", "assay_type": "functional", "conditions": "time 16-18 hrs", "procedure,_shortened": "(§2)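 Salt/serum stability. Exponential-phase bacteria incubated 16–18 h with compound in medium supplemented with 10 mM NaCl, 10 mM KCl, 10 mM MgCl2, 10% DMEM or 10% FBS. Stability judged from the change in MIC.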"}, "Staphylococcus aureus [9]": {"tested_on": "Staphylococcus aureus", "experiment": "Antibacterial activity against Staphylococcus aureus ATCC 29213 assessed as inhibition of bacterial growth by measuring fold increase in MIC measured after 16 to 18 hrs in presence of MgCl2 by TECAN SPARK microplate reader analysis", "assay_type": "functional", "conditions": "time 16-18 hrs", "procedure,_shortened": "as §2"}, "Staphylococcus aureus [10]": {"tested_on": "Staphylococcus aureus", "experiment": "Antibacterial activity against Staphylococcus aureus ATCC 29213 assessed as inhibition of bacterial growth by measuring fold increase in MIC measured after 16 to 18 hrs in presence of 10% DMEM by TECAN SPARK microplate reader analysis", "assay_type": "functional", "conditions": "time 16-18 hrs", "procedure,_shortened": "as §2"}, "Staphylococcus aureus [11]": {"tested_on": "Staphylococcus aureus", "experiment": "Antibacterial activity against Staphylococcus aureus ATCC 29213 assessed as inhibition of bacterial growth by measuring fold increase in MIC measured after 16 to 18 hrs in presence of 10% FBS by TECAN SPARK microplate reader analysis", "assay_type": "functional", "conditions": "time 16-18 hrs", "procedure,_shortened": "as §2"}, "Escherichia coli [12]": {"tested_on": "Escherichia coli", "experiment": "Antibacterial activity against Escherichia coli ATCC 25922 assessed as inhibition of bacterial growth by measuring fold increase in MIC compound preincubated at 40 degree C for 1 hr followed by bacterial culture addition and measured after 16 to 18 hrs by TECAN SPARK microplate reader analysis", "assay_type": "functional", "conditions": "time 16-18 hrs"}, "Escherichia coli [13]": {"tested_on": "Escherichia coli", "experiment": "Antibacterial activity against Escherichia coli ATCC 25922 assessed as inhibition of bacterial growth by measuring fold increase in MIC measured after 16 to 18 hrs in presence of MgCl2 by TECAN SPARK microplate reader analysis", "assay_type": "functional", "conditions": "time 16-18 hrs", "procedure,_shortened": "as §2"}, "Escherichia coli [14]": {"tested_on": "Escherichia coli", "experiment": "Antibacterial activity against Escherichia coli ATCC 25922 assessed as inhibition of bacterial growth by measuring fold increase in MIC measured after 16 to 18 hrs in presence of 10% DMEM by TECAN SPARK microplate reader analysis", "assay_type": "functional", "conditions": "time 16-18 hrs", "procedure,_shortened": "as §2"}, "Staphylococcus aureus [15]": {"tested_on": "Staphylococcus aureus", "experiment": "Drug resistance, ratio of MIC for Staphylococcus aureus ATCC 29213 after 25 passages to MIC for Staphylococcus aureus ATCC 29213 after initial exposure", "assay_type": "functional", "conditions": "time 16 hrs", "procedure,_shortened": "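Serial passage resistance selection: after each broth MIC determination, bacteria from the 1/2 MIC well were withdrawn and diluted to 1 × 10^6 CFU/mL for the next MIC measurement. Repeated for 25 passages; MIC after passage 25 compared with the initial MIC.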"}, "Staphylococcus aureus [16]": {"tested_on": "Staphylococcus aureus", "experiment": "Induction of inner membrane permeabilization in Staphylococcus aureus ATCC 29213 assessed as increase in fluorescence intensity incubated for 1 hr by propidium iodide staining based TECAN SPARK microplate reader analysis", "assay_type": "functional, organism-based", "procedure,_shortened": "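Overnight 37 °C cultures resuspended in PBS and diluted to OD600 0.1. Propidium iodide added (5 µM final) for 30 min. Treated with a range of compound concentrations for 1 h in the dark; fluorescence read at Ex 535 / Em 615 nm.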"}, "Escherichia coli [17]": {"tested_on": "Escherichia coli", "experiment": "Induction of outer membrane permeabilization in Escherichia coli ATCC 25922 assessed as increase in fluorescence intensity at 1 to 4 times of MIC incubated for 1 hr by NPN staining based TECAN SPARK microplate reader analysis", "assay_type": "functional, organism-based", "procedure,_shortened": "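Overnight E. coli resuspended in PBS and diluted to OD600 0.1. NPN added (10 µM final) for 30 min. Treated with a range of compound concentrations for 1 h in the dark; fluorescence read at Ex 350 / Em 420 nm.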"}, "Staphylococcus aureus [18]": {"tested_on": "Staphylococcus aureus", "experiment": "Induction of morphological changes in Staphylococcus aureus ATCC 29213 assessed as cell shrinkage at 8 time of MIC for 6 hrs by scanning electron microscopy", "assay_type": "functional, organism-based", "procedure,_shortened": "(§3)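 Mid-log cells exposed to compound for 6 h at 37 °C alongside untreated controls. Cells pelleted (3000 rpm, 15 min), washed four times in PBS, and fixed with 2.5% glutaraldehyde. Dehydrated through graded ethanol, critical-point dried and gold-coated, then imaged by SEM.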"}, "Staphylococcus aureus [19]": {"tested_on": "Staphylococcus aureus", "experiment": "Induction of morphological changes in Staphylococcus aureus ATCC 29213 assessed as cell wrinkled at 8 time of MIC for 6 hrs by scanning electron microscopy", "assay_type": "functional, organism-based", "procedure,_shortened": "as §3"}, "Escherichia coli [20]": {"tested_on": "Escherichia coli", "experiment": "Induction of morphological changes in Escherichia coli ATCC 25922 assessed as cellular inclusion leakage at 8 time of MIC for 6 hrs by scanning electron microscopy", "assay_type": "functional, organism-based", "procedure,_shortened": "as §3"}, "Staphylococcus aureus [21]": {"tested_on": "Staphylococcus aureus", "experiment": "Induction of membrane disruption in Staphylococcus aureus ATCC 29213 assessed as increase in red fluorescence at 8 times of MIC for 6 hrs by Hoechst 33342 and propidium iodide staining based confocal microscopic analysis", "assay_type": "functional, organism-based"}, "Escherichia coli [22]": {"tested_on": "Escherichia coli", "experiment": "Induction of membrane disruption in Escherichia coli ATCC 25922 assessed as increase in red fluorescence at 8 times of MIC for 6 hrs by Hoechst 33342 and propidium iodide staining based confocal microscopic analysis", "assay_type": "functional, organism-based"}}, "note": "Activity calls are given as the source filed them. The calls are words filed in the database; no cut-off is given here."}
{"smiles": "CCCCCCN1C(=O)[C@H](CCCCNC(=N)N)N(Cc2ccc(-c3ccc(CN4C(=O)N(CCCCCC)C(=O)[C@@H]4CCCCNC(=N)N)cc3)cc2)C1=O", "values": [{"measurement": "HC50 at 1 h", "setting": "[1]", "value": 61, "unit": "µg/mL"}, {"measurement": "Activity", "setting": "Staphylococcus aureus [2]", "value": "Dose-Dependent Effect"}, {"measurement": "Activity", "setting": "Escherichia coli [3]", "value": "Dose-Dependent Effect"}, {"measurement": "Activity", "setting": "Escherichia coli [4]", "value": "Tde"}, {"measurement": "inhibition (INH)", "setting": "Escherichia coli [5]", "value": 100, "unit": "%"}, {"measurement": "Activity", "setting": "Escherichia coli [6]", "value": "Active"}, {"measurement": "fold change (FC)", "setting": "Staphylococcus aureus [7]", "value": 1}, {"measurement": "fold change (FC)", "setting": "Staphylococcus aureus [8]", "value": 1}, {"measurement": "fold change (FC)", "setting": "Staphylococcus aureus [9]", "value": 1}, {"measurement": "fold change (FC)", "setting": "Staphylococcus aureus [10]", "value": 1}, {"measurement": "fold change (FC)", "setting": "Staphylococcus aureus [11]", "value": 1}, {"measurement": "fold change (FC)", "setting": "Escherichia coli [12]", "value": 1}, {"measurement": "fold change (FC)", "setting": "Escherichia coli [13]", "value": 1}, {"measurement": "fold change (FC)", "setting": "Escherichia coli [14]", "value": 1}, {"measurement": "Ratio", "setting": "Staphylococcus aureus [15]", "value": "<=4"}, {"measurement": "Activity", "setting": "Staphylococcus aureus [16]", "value": "Dose-Dependent Effect"}, {"measurement": "Activity", "setting": "Escherichia coli [17]", "value": "Active"}, {"measurement": "Activity", "setting": "Staphylococcus aureus [18]", "value": "Active"}, {"measurement": "Activity", "setting": "Staphylococcus aureus [19]", "value": "Active"}, {"measurement": "Activity", "setting": "Escherichia coli [20]", "value": "Active"}, {"measurement": "Activity", "setting": "Staphylococcus aureus [21]", "value": "Active"}, {"measurement": "Activity", "setting": "Escherichia coli [22]", "value": "Active"}]}
